High-throughput results (PubChem)
UBC13 inh: UBC13 polyubiquitin chain formation inhibitors, primary screen, biochemical, TR-FRET, uHTS; inhibition, % at 20 µM; actives 0.47% (n = 330,000); in the data active = inhibition above about 45%, passing the limit was not always enough
Target sequence (P61088 whole entry, looked up): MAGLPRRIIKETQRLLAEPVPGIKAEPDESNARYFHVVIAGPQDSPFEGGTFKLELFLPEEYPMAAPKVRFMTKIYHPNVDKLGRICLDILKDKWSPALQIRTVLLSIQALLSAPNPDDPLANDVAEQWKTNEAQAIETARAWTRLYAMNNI
Fh CTSL1 inh: Fasciola hepatica cathepsin L1 inhibitors, primary screen, counter-screen for PFM18AAP inhibitor project, biochemical, QFRET, fluorogenic peptide substrate. recombinant F. hepatica cathepsin L1, Z-Leu-Arg-MCA fluorescence. inhibition, % at 5.96 µM. actives 0.49% (n = 300,000);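 active = inhibition above the mean of all tested compounds plus 3 SD, set per screening campaign, cut at about 17% in these data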;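 note: 0% = plate median of test compound wells and 100% = 1 µM Z-Phe-Ala-diazomethylketone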
PP5 primary: PP5 phosphatase inhibitors, primary screen, biochemical, fluorescence | actives 0.18% (n = 320,000) | purified PP5c, OMFP substrate fluorescence | Serine/threonine-protein phosphatase 5 (Homo sapiens), P53041 | inhibition, % at 6.7 µM;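 active = inhibition above the campaign's mean inhibition across all tested compounds plus 3 SD, cut at about 9.5% in these data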;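 note: 0% = DMSO only and 100% = 100 µM cantharidin control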
Target sequence (P53041 whole entry, looked up): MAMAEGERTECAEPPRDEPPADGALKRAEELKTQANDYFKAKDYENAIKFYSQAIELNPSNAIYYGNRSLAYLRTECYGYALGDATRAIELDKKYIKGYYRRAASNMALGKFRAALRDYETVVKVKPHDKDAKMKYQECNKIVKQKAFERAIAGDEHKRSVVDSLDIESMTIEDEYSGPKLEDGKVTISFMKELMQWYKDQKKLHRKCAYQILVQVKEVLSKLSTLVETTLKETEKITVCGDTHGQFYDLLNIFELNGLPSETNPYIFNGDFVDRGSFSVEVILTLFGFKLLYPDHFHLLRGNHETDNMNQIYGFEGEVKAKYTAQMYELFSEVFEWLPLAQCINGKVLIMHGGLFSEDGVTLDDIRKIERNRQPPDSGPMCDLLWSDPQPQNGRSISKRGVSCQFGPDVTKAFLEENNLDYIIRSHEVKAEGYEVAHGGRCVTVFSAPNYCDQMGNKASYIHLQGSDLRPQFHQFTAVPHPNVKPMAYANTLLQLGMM
PREPL inh: PREPL enzyme inhibitors, primary screen, biochemical, fluorescence polarization | recombinant PREPL, fluorescence polarization activity-based probe | actives 0.68% (n = 320,000) | inhibition, % at 5.96 µM | Prolyl endopeptidase-like (Homo sapiens), Q4J6C6;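 note: 0% = enzyme with DMSO and 100% = wells lacking enzyme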
PP1 inh: PP1-alpha phosphatase inhibitors, primary screen, counter-screen for PP5 inhibitor project, biochemical, fluorescence, OMFP substrate, single point. actives 0.9% (n = 320,000). AID 2235, 2010. purified PP1alpha. inhibition, % at 6.7 µM. Serine/threonine-protein phosphatase PP1-alpha catalytic subunit (Homo sapiens), P62136;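 active = inhibition above the mean inhibition of all tested compounds plus 3 SD, computed separately for each screening campaign, cut at about 15% in these data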
UCH37 DUB inh: inhibitors of human UCH37 deubiquitinase, primary screen, biochemical, Ub-AMC cleavage, fluorescence; Ubiquitin carboxyl-terminal hydrolase isozyme L5 (Homo sapiens), Q9Y5K5; purified proteasome/UCH37; inhibition, % (concentration not given with the values); actives 0.33% (n = 330,000);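 active = mean inhibition over replicate wells above about 20%, limit read from the data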;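 note: 0% = compound-free wells with enzyme and 100% = wells lacking proteasome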
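Material: Human UCH37 enzyme supplied as purified proteasome complex | Schedule: 30 min preincubation with enzyme, 25 min cleavage at room temperature | Detection: AMC fluorescence 355/460 nm | Measure: % inhibition of Ub-AMC cleavage fluorescence | Controls: Wells without proteasome as full block, compound-free enzyme plus substrate as uninhibited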
PREPL confirm: human PREPL enzyme inhibitors, confirmation, biochemical, fluorescence polarization; recombinant PREPL, fluorescence polarization activity probe; actives 67% (n = 2,000); inhibition, % at 5.96 µM; shares compounds with PREPL inh; AID 2803, 2010;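 note: 0% = protein with DMSO and 100% = wells lacking protein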
Numbers without * were called inactive; . = no result shown. Shown are actives, neighbours in structure and some others; about 2.3% of the full set was active somewhere. Cut-off read from the data, not from the text of the source, unless noted: active = inhibition above about 43%; inactive = the rest.

SMILES	UBC13 inh	Fh CTSL1 inh	PP5 primary	PREPL inh	PP1 inh	UCH37 DUB inh	PREPL confirm
Cc1c(CCOC(=O)c2ccc([N+](=O)[O-])cc2)sc[n+]1CC(=O)c1ccccc1	13	1	-1	63*	1	2	29
COC(=O)CCC(=O)OC1(C)C(=O)C=C2C=C(C3CC3)N(Cc3ccc(OC)cc3)C=C2C1=O (stereo not drawn)	-43	-1	8	59*	4	0	43
Nc1c(C(=O)NCc2ccc(F)cc2)c2nc3ccccc3nc2n1CCCN1CCOCC1	19	1	8	61*	7	-285	46*
NNC(=O)c1oc2nc(-c3cccs3)cc(-c3ccco3)c2c1N	-54	3	0	62*	8	.	65*
O=C(O)COc1ccccc1C=NNC(=O)CSc1nc2ccccc2n1Cc1ccccc1Cl	.	.	.	.	.	10	.
CCOCCCn1c(SCC(=O)NCc2ccco2)nc2c(sc3ccccc32)c1=O	-3	3	1	-4	12	-2	.
O=C(NN=CC1CC=CCC1)c1ccc(O)cc1O (stereo not drawn)	.	.	.	.	.	3	.
COc1cc2c3nnc(-c4ccccc4)c-3cn(Cc3ccc(F)cc3)c2cc1OC	20	1	5	-11	8	-99	.
CN(C)C=NNC(=O)c1ccc(Cl)cc1	.	.	.	.	.	4	.
C[C@H](CO)N1C[C@H](C)[C@@H](CN(C)C(=O)Nc2ccc(C(F)(F)F)cc2)Oc2ccc(NS(=O)(=O)c3ccccc3)cc2C1=O	4	.	.	46*	.	6	45*
O=C1OC[C@@H]2CCCN2C(=O)[C@@H](CC(=O)N(CCO)Cc2ccccc2)C/C=C\C[C@H]1Cc1ccc(F)cc1	10	.	.	53*	.	0	40
C#CCOCCOCCOCCNc1nc(N2CCN(C(=O)[C@H](CCC(=O)O)n3cc(C(N)CO)nn3)CC2)nc(N2CCN(C(=O)[C@H](Cc3cc4ccccc4[nH]3)n3cc(C(N)[C@H](C)CC)nn3)CC2)n1 (stereo partly drawn)	25	-2	1	18	-1	0	.
CCC(=NNc1nncc2ccccc12)c1ccc(F)cc1	.	.	.	.	.	5	.
C=CCNC(=S)NN=Cc1ccc(-c2ccc(Br)cc2)o1	.	.	.	.	.	-26	.
Cc1c(Cl)c([N+](=O)[O-])nn1CCCC(=O)Nc1cccc(Cl)c1Cl	2	5	4	47*	0	4	38
O=C(Oc1ccc(OC(=O)c2ccco2)c(S(=O)(=O)c2ccc(Br)cc2)c1)c1ccco1	-11	-4	2	94*	0	.	93*
Cc1cc[n+](CC(=O)c2cccc([N+](=O)[O-])c2)c2ccccc12	6	-2	3	45*	10	3	14
CCOc1ccc2[nH]c3c(N4CCc5ccccc5C4)ncnc3c2c1	10	-7	3	54*	-4	.	65*
O=C(CCc1ccccc1)N1CCN(c2ccccn2)CC1	-1	-4	3	-7	-2	-2	.
O=C(NN=Cc1cc(Br)c(Br)o1)C1COc2ccccc2O1 (stereo not drawn)	.	.	.	.	.	4	.
COc1ccc2c(c1)CC1c3c(cc4c(c3-2)OCO4)CC[N+]1(C)[O-] (stereo not drawn)	-42	-3	1	55*	1	-1	20
S=c1[nH]nc(-c2ccccn2)n1N=Cc1ccc(-c2ccccc2Br)o1	.	.	.	.	.	7	.
Cc1[nH]c2ccc(C(=O)NCCCN3CCCCCC3)cc2c1C	14	2	0	46*	-3	2	32
CC(=NOC(=O)c1cccc(C(F)(F)F)c1)c1cnccn1	.	.	.	.	.	1	.
Cc1cccc2sc(N(CCCN(C)C)C(=O)c3sc4ccccc4c3Cl)nc12	4	-3	3	-48	7	0	.
SMILES	UBC13 inh	Fh CTSL1 inh	PP5 primary	PREPL inh	PP1 inh	UCH37 DUB inh	PREPL confirm
Nc1c(C(=O)NCc2ccccc2)c2nc3ccccc3nc2n1CCCN1CCOCC1	30	3	5	45*	5	-279	41
O=C(/C=C/c1ccccc1)NCC(=O)NN=Cc1cccnc1	.	.	.	.	.	1	.
O=C(Nc1ccc2c(c1)OCO2)Nc1ccc2c(c1)OCO2	-16	2	1	9	-4	-2	.
Clc1ccc(CNc2ccc(N3CCN(Cc4ccccc4)CC3)cc2)cc1	0	0	1	48*	-3	5	49*
Fc1ccc(C2=Nc3cccc4cccc(c34)N2)cc1	-50	2	5	10	-4	6	.
COc1ccc2[nH]c3c(N4CCC(O)(c5cccc(C(F)(F)F)c5)CC4)ncnc3c2c1	7	5	6	50*	3	-62	45*
Cc1ccc(C)c(Nc2cc(C)nc3ccccc23)c1	3	-3	1	44*	2	7	38
CCOc1ccc2c(c1)C(NC(C)=O)C(=O)N2CCN1CCOCC1 (stereo not drawn)	-6	.	.	.	.	12	.
Cc1cccc(OCC(=O)Nc2ccc(N3CCN(C(=O)c4ccco4)CC3)cc2)c1C	-4	-3	-1	48*	-1	2	47*
CN1C(=O)NC(c2ccccc2[N+](=O)[O-])C2=C1CCCC2=O (stereo not drawn)	-39	6	2	77*	-2	6	14
O=C(CNc1cccc2ccccc12)NN=C/C=C/c1ccco1	.	.	.	.	.	8	.
O=C(COc1ccccc1)N1CCN(c2ccccc2)CC1	-28	2	0	10	-4	0	.
COc1ccc(/C=N/Nc2cc(C)nc3c(C)cccc23)cc1	21	6	3	48*	0	.	47*
Cc1ccc(N=Nc2c(O)[nH]c3ccc(F)cc23)cc1	-24	0	0	11	-4	0	.
CC(C)n1cnc2c(NCc3ccccc3)cc(N[C@H](C)CO)cc21	-29	.	.	61*	.	2	22
O=C(CNc1ccc2ccccc2c1)NN=Cc1ccc([N+](=O)[O-])o1	.	.	.	.	.	3	.
NC(N)=NN=Cc1ccc2cccc(OCc3ccccc3)c2n1	.	.	.	.	.	-128	.
O=C(N/N=C1\CCCc2c1[nH]c1ccc(Cl)cc21)c1ccncc1	-12	2	7	45*	-1	.	55*
Cc1ccc(C=NNC(=O)CN2C(=O)CSc3ccccc32)o1	.	.	.	.	.	4	.
COc1cccc(CNC(=O)Cn2c(=O)oc3ccccc32)c1OC	-7	0	1	-8	-2	7	.
